The test system of assay [1] is Z-138. Description: In vivo inhibition of PRMT5 in human Z138 cells xenografted in mouse assessed as increase in GADD45A expression at 100 mg/kg, po BID measured for 7 days. The settings on record: time 7.0 day. It counts as functional, organism-based. On the technique in general: Xenograft models place foreign cells or tissue in a host animal.
For the next assay, the system named is MCL. Description: Induction of cell cycle arrest in human MCL cells assessed as increase in 2n cell population measured upto 5000 nM measured for 3 days by propidium iodide staining based flow cytometric analysis. The settings on record: time 3.0 day. It counts as functional. On the technique in general: A flow cytometer gives signals particle by particle.

Assay [2] relates to Z-138. Kind of assay: In vivo inhibition of PRMT5 in human Z138 cells xenografted in po dosed mouse assessed as reduction in SDMA level measured for 7 days. The settings on record: dose 0.2-100 mg/kg, time 7.0 day. It counts as functional, organism-based.
The next assay has as its system KMS-11. Description: Antiproliferative activity against human KMS-11 cells assessed as cell growth inhibition incubated for 6 days by celltiter-glo assay. It counts as functional. As to conditions: KMS-11, 144 h, time 6 day. The gist of the method: (§1)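 Cells seeded in 384-well plates at an optimized density and held 24 h. CellTiter-Glo luminescence read at Day 0 and Day 6. Four-parameter fit. gIC50 = midpoint of the growth window between DMSO and T0. Curves required ≥1.5 population doublings.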
(In ATP-based viability assays light output follows the ATP content of the culture.)

Assay [3] relates to Z-138. Description: Induction of cell cycle arrest in human Z138 cells assessed as increase in sub-2n cell population measured upto 1000 nM measured for 5 days by propidium iodide staining based flow cytometric analysis. It counts as functional. The settings on record: time 5.0 day.
The test system of assay [4] is Z-138. Description: Induction of cell cycle arrest in human Z138 cells assessed as increase in 2n cell population measured upto 5000 nM measured for 3 days by propidium iodide staining based flow cytometric analysis. It counts as functional. The settings on record: time 3.0 day.
The test system of the next assay is JVM-2. Description: Induction of apoptosis in human JVM-2 cells assessed as early apoptotic cells incubated for 6 days by annexin-V/FITC propidium iodide staining based flow cytometry analysis. It counts as functional, cell-based. As to conditions: dose <= 5000.0 nM, time 6.0 day.
Assay [5] deals with Z-138. Description: Induction of cell cycle arrest in human Z138 cells assessed as decrease in 2n cell population measured upto 1000 nM measured for 2 to 5 days by propidium iodide staining based flow cytometric analysis. It counts as functional. The settings on record: time 2-5 day.
Assay [6] concerns Z-138. Description: In vivo inhibition of PRMT5 in human Z138 cells xenografted in mouse assessed as increase in p53 level at 100 mg/kg, po BID measured for 7 days by immunohistochemical analysis. It counts as functional, organism-based. The settings on record: time 7.0 day.
The subject of assay [7] is Z-138. Description: Induction of apoptosis in human Z138 cells assessed as dead cells incubated for 6 days by annexin-V/FITC propidium iodide staining based flow cytometry analysis. It counts as functional, cell-based. As to conditions: dose 200.0 nM, time 6.0 day.
The next assay relates to JeKo-1. Kind of assay: Induction of cell cycle arrest in human JeKo-1 cells assessed as increase in 2n cell population measured upto 5000 nM measured for 3 days by propidium iodide staining based flow cytometric analysis. The settings on record: time 3.0 day. It counts as functional.
Assay [8] concerns Z-138. Kind of assay: Antitumor activity against human Z138 cells xenografted in mouse at 25 to 50 mg/kg, po qd measured at 14 to 21 days. It counts as functional, organism-based. The settings on record: dose lower […], dose upper 50.0 mg/kg, time 14-21 day.
For the next assay, the system named is NCI-H460. Description: Antiproliferative activity against human NCI-H460 cells assessed as cell growth inhibition incubated for 10 days. It counts as functional. The settings on record: NCI-H460, 240 h, time 10 day.
The subject of the next assay is MHH-PREB-1. Description: Antiproliferative activity against human MHH-PREB-1 cells assessed as cell growth inhibition incubated for 10 days. It counts as functional. The settings on record: MHH-PREB-1, 240 h, time 10 day.
Another assay has as its system LS174T. Description: Antiproliferative activity against human LS174T cells assessed as cell growth inhibition incubated for 10 days. It counts as functional. The settings on record: 240 h, time 10 day.
The next assay has as its system SCC-9. Description: Antiproliferative activity against human SCC-9 cells assessed as cell growth inhibition incubated for 10 days. It counts as functional. The settings on record: SCC-9, 240 h, time 10 day.
The next assay relates to U-937. Kind of assay: Antiproliferative activity against human U-937 cells assessed as cell growth inhibition incubated for 6 days by celltiter-glo assay. It counts as functional. The settings on record: U-937, 144 h, time 6 day. The gist of the method:
as §1

The next assay deals with WiDr. Description: Antiproliferative activity against human WiDr cells assessed as cell growth inhibition incubated for 10 days. It counts as functional. The settings on record: 240 h, time 10 day.
The test system of another assay is SK-MEL-1. Description: Antiproliferative activity against human SK-MEL-1 cells assessed as cell growth inhibition incubated for 10 days. It counts as functional. As to conditions: SK-MEL-1, 240 h, time 10 day.
A further assay has as its system SiHa. Kind of assay: Antiproliferative activity against human SiHa cells assessed as cell growth inhibition incubated for 10 days. It counts as functional. The settings on record: 240 h, time 10 day.
In another assay the test system is CAL-62. Description: Antiproliferative activity against human CAL-62 cells assessed as cell growth inhibition incubated for 10 days. It counts as functional. The settings on record: CAL-62, 240 h, time 10 day. The gist of the method:
(§2)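 Cells kept in RPMI-1640 with 10% FBS, 2 mM L-alanyl-L-glutamine and 1 mM Na pyruvate (or a special medium) at 37°C, 5% CO2. Compound added 24 h after seeding, 10 concentrations in 3.16-fold dilution, 0.1% DMSO final. Medium replaced and cells re-dosed at 168 h; 240 h incubation. Nuclei fixed, dye-stained and imaged. gIC50 = growth midway between untreated and time-zero cell counts, from a 4-parameter fit.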

Assay [9] is described as follows: Antiproliferative activity against human BM-1604 cells assessed as cell growth inhibition incubated for 10 days. The settings on record: BM-1604, 240 h, time 10 day. It counts as functional. In outline:
as §2

A further assay concerns COR-L105. Description: Antiproliferative activity against human COR-L105 cells assessed as cell growth inhibition incubated for 10 days. As to conditions: COR-L105, 240 h, time 10 day. It counts as functional. In outline:
(§3)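 Outsourced panel run in 384-well plates. Cells were grown in RPMI-1640/10% FBS or a special medium at 37°C, 5% CO2. Compound was added 24 h after seeding as a 10-point, 3.16-fold series in 0.1% DMSO. Medium was refreshed and cells re-dosed at 168 h, with a time-zero plate kept. At 240 h cells were fixed, nuclei stained and imaged. gIC50 is growth midway between untreated and time zero, from a 4-parameter fit.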

A further assay has as its system L-428. Kind of assay: Antiproliferative activity against human L-428 cells assessed as cell growth inhibition incubated for 10 days. It counts as functional. The settings on record: L-428, 240 h, time 10 day.
The subject of the next assay is A204. Kind of assay: Antiproliferative activity against human A204 cells assessed as cell growth inhibition incubated for 10 days. It counts as functional. As to conditions: A204, 240 h, time 10 day. In outline: as §2
A further assay relates to BXPC-3. Kind of assay: Antiproliferative activity against human BXPC-3 cells assessed as cell growth inhibition incubated for 10 days. It counts as functional. As to conditions: BXPC-3, 240 h, time 10 day. In outline: as §2
The test system of another assay is SW1353. Kind of assay: Antiproliferative activity against human SW1353 cells assessed as cell growth inhibition incubated for 10 days. It counts as functional. As to conditions: SW1353, 240 h, time 10 day.
Assay [10] is described as follows: Antiproliferative activity against human SW579 cells assessed as cell growth inhibition incubated for 10 days. The settings on record: SW579, 240 h, time 10 day. It counts as functional.
A further assay has as its system COR-L23. Description: Antiproliferative activity against human COR-L23 cells assessed as cell growth inhibition incubated for 10 days. The settings on record: COR-L23, 240 h, time 10 day. It counts as functional. The gist of the method: as §3
The subject of another assay is HT-29. Description: Antiproliferative activity against human HT-29 cells assessed as cell growth inhibition incubated for 10 days. It counts as functional. The settings on record: HT-29, 240 h, time 10 day. The gist of the method: as §3
A further assay concerns CAKI-2. Description: Antiproliferative activity against human CAKI-2 cells assessed as cell growth inhibition incubated for 10 days. It counts as functional. As to conditions: CAKI-2, 240 h, time 10 day. In outline: as §2
A further assay relates to CWR22R. Description: Antiproliferative activity against human 22Rv1 cells assessed as cell growth inhibition incubated for 10 days. It counts as functional. As to conditions: 22Rv1, 240 h, time 10 day. The gist of the method:
as §2

The test system of another assay is OE33. Description: Antiproliferative activity against human OE33 cells assessed as cell growth inhibition incubated for 10 days. It counts as functional. The settings on record: OE33, 240 h, time 10 day.

Calls of active or inactive are those of the source. The rule behind the calls is not given here.

The GI50 is the concentration that inhibits growth by half.

`CC(=O)N1CCC(Nc2cc(C(=O)NC[C@H](O)CN3CCc4ccccc4C3)ncn2)CC1` [PEMRAMETOSTAT]: the inhibition result with Z-138 [1] and in the assay with Z-138 [6] was “Active” in each case. In addition, the result in the assay with MCL, with Z-138 [3], with Z-138 [4], in the assay on Z-138 [5] and with Z-138 [8] was Active. The inhibition entry with Z-138 [2] is “Dose-Dependent Effect”. Besides, the GI50 with KMS-11 is 66 nM. For the same molecule, the Activity entry in the assay on JVM-2 and in the assay on Z-138 [7] was “Dose-Dependent Effect” in each case. For the same molecule, the outcome in the assay on JeKo-1 was inactive.
For the molecule `O=C(NC[C@H](O)CN1CCc2ccccc2C1)c1ccnc(NC2CCC2)c1`, the GI50 in the assay on NCI-H460 was 224 nM; with MHH-PREB-1 it was 10000 nM; with LS174T, 170 nM; with SCC-9, 747 nM; in the assay with U-937 it was 49 nM; with WiDr, 505 nM. The GI50 worked out at 38.7 nM in the assay with SK-MEL-1; 2510 nM in the assay on SiHa; 253 nM in the assay with CAL-62; 142 nM in assay [9]; 314 nM with COR-L105; 330 nM in the assay with L-428. The GI50 in the assay on A204 came out at 223 nM; in the assay with BXPC-3, 160 nM; in the assay on SW1353, 129 nM; in assay [10], 83.3 nM; with COR-L23 it was 147 nM; in the assay on HT-29, 95.2 nM. In addition, the GI50 was 114 nM in the assay with CAKI-2, 2480 nM with CWR22R and 231 nM in the assay with OE33.

Source of the values: ChEMBL document CHEMBL5653630, “Activation of the p53-MDM4 regulatory axis defines the anti-tumour response to PRMT5 inhibition through its role in regulating cellular splicing” (Sci Rep, 2018).
